Among the data in ChEMBL document CHEMBL1144182, “Antimicrobial and cytotoxic arylazoenamines. Part III: antiviral activity of selected classes of arylazoenamines” (Bioorg Med Chem, 2008) are Activity, EC50 and CC50 values, retold here.

Activity calls are given as the source filed them. No rule for the calls is given here.

For orientation: EC50 means the concentration giving half of the maximal effect. By CC50 is commonly meant the concentration at which the toxic effect on the cells reaches its halfway point.

The first series relates to Human immunodeficiency virus 1. As to the kind of experiment: Antiviral activity against HIV1 infected in MT4 cells assessed as virus-induced cytopathogenicity after 4 days. The class given is functional, organism-based.
Conditions: not given
(In general: Damage to the host cells serves as the signal in cytopathic effect assays.)
For the molecule `COc1ccc(N2CCN(/C=C/N=N/c3ccccc3)CC2)cc1`, the result was inactive.
Same read-out and setting: to `CN1CCC/C1=C\N=N\c1ccc(Cl)cc1` belongs “inactive”.
`CN1CCC/C1=C\N=N\c1cccc([N+](=O)[O-])c1`: the outcome was inactive.
For `FC(F)(F)c1cccc(N2CCN(/C=C/N=N/c3ccccc3)CC2)c1`, the result was inactive.
Same read-out and setting: as for `CN1CCC/C1=C\N=N\c1ccccc1`, the entry is “inactive”.
For `C(=C\N1CCCC1)/N=N/c1ccccc1`, the result was inactive.
On to `CN1/C(=C\N=N\c2ccc(Cl)cc2)C(C)(C)c2ccccc21`, for which the outcome was inactive.

Another series has as its system Coxsackievirus B2. As to the kind of experiment: Antiviral activity against CVB2 infected in Vero76 cells assessed as reduction in virus plaque formation after 4 days by MTT assay. The series is classed as functional, organism-based. To be noted: Enterovirus B, Vero 76, 96 h. On the technique in general: Tetrazolium dyes change colour on reduction, which living cells bring about.
For `COc1ccc(N2CCN(/C=C/N=N/c3ccccc3)CC2)cc1`, the EC50 was 5 µM.
Still for that read-out and setting: to `CN1CCC/C1=C\N=N\c1ccc(Cl)cc1` belongs 24 µM; to `CN1CCC/C1=C\N=N\c1cccc([N+](=O)[O-])c1`, > 100 µM.
As for `FC(F)(F)c1cccc(N2CCN(/C=C/N=N/c3ccccc3)CC2)c1`, the EC50 was > 11 µM.
With `CN1CCC/C1=C\N=N\c1ccccc1`, the EC50 worked out at 19 µM.
As to `C(=C\N1CCCC1)/N=N/c1ccccc1`, the EC50 was 4 µM.
`CN1/C(=C\N=N\c2ccc(Cl)cc2)C(C)(C)c2ccccc21`: the EC50 was > 100 µM.

Test system in a further series: not listed separately
As to the kind of experiment: Cytotoxicity against mock-infected MDBK cells assessed as reduction in cell viability after 96 hrs by MTT assay. The class given is cell-based, Bos taurus. As to conditions: cattle. In short, it runs like this:
(§1)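 Cytotoxicity run in parallel with the antiviral assays. MDBK seeded at 6 × 10^5 and BHK at 1 × 10^6 cells/mL in maintenance medium with or without serial compound dilutions. Incubated 48–96 h at 37 °C, 5% CO2, then viability read by MTT. CC50 is the concentration reducing mock-infected cell viability by 50%.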
For the molecule `COc1ccc(N2CCN(/C=C/N=N/c3ccccc3)CC2)cc1`, the half-maximal cytotoxic concentration (CC50) at 96 h is 19 µM.
Turning to `CN1CCC/C1=C\N=N\c1ccc(Cl)cc1`, the CC50 at 96 h was 85 µM.
Turning to `CN1CCC/C1=C\N=N\c1cccc([N+](=O)[O-])c1`, the CC50 at 96 h was > 100 µM.
In the case of `FC(F)(F)c1cccc(N2CCN(/C=C/N=N/c3ccccc3)CC2)c1`, the CC50 at 96 h came out at 9 µM.
Consider `CN1CCC/C1=C\N=N\c1ccccc1`, for which the CC50 at 96 h was > 100 µM.
Regarding `C(=C\N1CCCC1)/N=N/c1ccccc1`, the CC50 at 96 h was found to be 63 µM.
Still for that read-out and setting: as for `CN1/C(=C\N=N\c2ccc(Cl)cc2)C(C)(C)c2ccccc21`, the figure is 72 µM.

The test system of the next series is Vesicular stomatitis virus. The series can be described thus: Antiviral activity against VSV infected in Vero76 cells assessed as reduction in virus plaque formation after 4 days by MTT assay. To be noted: Vero 76. The series is classed as functional, organism-based.
Take `COc1ccc(N2CCN(/C=C/N=N/c3ccccc3)CC2)cc1`: the outcome was inactive.
For `CN1CCC/C1=C\N=N\c1ccc(Cl)cc1`, the outcome was inactive.
With `CN1CCC/C1=C\N=N\c1cccc([N+](=O)[O-])c1`, the outcome was inactive.
For the molecule `FC(F)(F)c1cccc(N2CCN(/C=C/N=N/c3ccccc3)CC2)c1`, the result was inactive.
`CN1CCC/C1=C\N=N\c1ccccc1`: the result was inactive.
On the same count and under the same terms, as for `C(=C\N1CCCC1)/N=N/c1ccccc1`, the entry is “inactive”; as for `CN1/C(=C\N=N\c2ccc(Cl)cc2)C(C)(C)c2ccccc21`, “inactive”.

The next series concerns Bovine viral diarrhea virus 1. The series can be described thus: Antiviral activity against BVDV infected in MDBK cells assessed as protection against virus-induced cytopathogenicity after 4 days by MTT assay. To be noted: Bovine viral diarrhea virus isolates and strains, 96 h. The series is classed as functional, organism-based. In short, it runs like this:
(§2)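 MDBK (BVDV) or BHK-21 (YFV) cells were seeded at 3 × 10^4 or 5 × 10^4 cells/well respectively and grown overnight to confluent monolayers at 37 °C in 5% CO2. Monolayers were infected at m.o.i. 0.01 in serum-free medium. After 1 h, MEM Earle's with 1% FCS was added, with or without serial compound dilutions. After 3–4 days at 37 °C, viability was read by MTT. EC50 was taken as 50% protection from virus-induced cytopathogenicity.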
For `COc1ccc(N2CCN(/C=C/N=N/c3ccccc3)CC2)cc1`, the EC50 is > 19 µM.
In the case of `CN1CCC/C1=C\N=N\c1ccc(Cl)cc1`, the EC50 was 21 µM.
Still for that read-out and setting: to `CN1CCC/C1=C\N=N\c1cccc([N+](=O)[O-])c1` belongs 5.5 µM.
Take `FC(F)(F)c1cccc(N2CCN(/C=C/N=N/c3ccccc3)CC2)c1`: the EC50 is > 9 µM.
As for `CN1CCC/C1=C\N=N\c1ccccc1`, the EC50 was 10 µM.
Consider `C(=C\N1CCCC1)/N=N/c1ccccc1`, for which the EC50 is > 63 µM.
Consider `CN1/C(=C\N=N\c2ccc(Cl)cc2)C(C)(C)c2ccccc21`, for which the concentration for a half-maximal effect (EC50) was > 72 µM.

Test system in another series: not listed separately
As to the kind of experiment: Cytotoxicity against mock-infected human MT4 cells assessed as reduction in cell viability after 96 hrs by MTT assay. The class given is cell-based.
Conditions: not given
In short, it runs like this:
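Exponentially growing MT-4 cells seeded at 1 × 10^5 cells/mL in RPMI-1640 with 10% FCS, penicillin and streptomycin, with or without serial compound dilutions. Incubated at 37 °C, 5% CO2; viability read by MTT after 96 h. CC50 is the concentration reducing mock-infected cell viability by 50%.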
Take `COc1ccc(N2CCN(/C=C/N=N/c3ccccc3)CC2)cc1`: the CC50 at 96 h was determined as 29 µM.
For `CN1CCC/C1=C\N=N\c1ccc(Cl)cc1`, the CC50 at 96 h was > 100 µM.
Turning to `CN1CCC/C1=C\N=N\c1cccc([N+](=O)[O-])c1`, the CC50 at 96 h stood at 25 µM.
On to `FC(F)(F)c1cccc(N2CCN(/C=C/N=N/c3ccccc3)CC2)c1`, for which the CC50 at 96 h stood at 30 µM.
With `CN1CCC/C1=C\N=N\c1ccccc1`, the CC50 at 96 h was > 100 µM.
The same measure, in the same setting: to `C(=C\N1CCCC1)/N=N/c1ccccc1` belongs 8 µM.
On the same count and under the same terms, to `CN1/C(=C\N=N\c2ccc(Cl)cc2)C(C)(C)c2ccccc21` belongs 55 µM.

Test system in the next series: not listed separately
The series can be described thus: Cytotoxicity against mock-infected BHK cells assessed as reduction in cell viability after 96 hrs by MTT assay. The series is classed as cell-based, Mesocricetus auratus. To be noted: hamster. The method, boiled down: as §1
For `COc1ccc(N2CCN(/C=C/N=N/c3ccccc3)CC2)cc1`, the CC50 at 96 h was found to be 46 µM.
With `CN1CCC/C1=C\N=N\c1ccc(Cl)cc1`, the CC50 at 96 h turned out to be 55 µM.
Same read-out and setting: as for `CN1CCC/C1=C\N=N\c1cccc([N+](=O)[O-])c1`, the figure is > 100 µM; as for `FC(F)(F)c1cccc(N2CCN(/C=C/N=N/c3ccccc3)CC2)c1`, 43 µM.
As to `CN1CCC/C1=C\N=N\c1ccccc1`, the CC50 at 96 h is > 100 µM.
Regarding `C(=C\N1CCCC1)/N=N/c1ccccc1`, the cytotoxic concentration (CC50) at 96 h came to 82 µM.
Still for that read-out and setting: to `CN1/C(=C\N=N\c2ccc(Cl)cc2)C(C)(C)c2ccccc21` belongs 21 µM.

Test system in another series: not listed separately
The series can be described thus: Cytotoxicity against mock-infected african green monkey Vero76 cells assessed as reduction in cell viability after 96 hrs by MTT assay. To be noted: chlorocebus sabaeus. The series is classed as cell-based, Vero.
As for `COc1ccc(N2CCN(/C=C/N=N/c3ccccc3)CC2)cc1`, the CC50 at 96 h amounted to 38 µM.
Still for that read-out and setting: to `CN1CCC/C1=C\N=N\c1ccc(Cl)cc1` belongs 92 µM; to `CN1CCC/C1=C\N=N\c1cccc([N+](=O)[O-])c1`, > 100 µM.
Consider `FC(F)(F)c1cccc(N2CCN(/C=C/N=N/c3ccccc3)CC2)c1`, for which the CC50 at 96 h came out at 11 µM.
Regarding `CN1CCC/C1=C\N=N\c1ccccc1`, the CC50 at 96 h was found to be 82 µM.
Consider `C(=C\N1CCCC1)/N=N/c1ccccc1`, for which the CC50 at 96 h was found to be 70 µM.
Regarding `CN1/C(=C\N=N\c2ccc(Cl)cc2)C(C)(C)c2ccccc21`, the CC50 at 96 h was > 100 µM.

In another series the test system is Yellow fever virus. The series can be described thus: Antiviral activity against YFV infected in BHK21 cells assessed as protection against virus-induced cytopathogenicity after 4 days by MTT assay. The class given is functional, organism-based. To be noted: BHK-21, 96 h. The method, boiled down:
as §2
Regarding `COc1ccc(N2CCN(/C=C/N=N/c3ccccc3)CC2)cc1`, the 50% effective concentration (EC50) was > 46 µM.
Turning to `CN1CCC/C1=C\N=N\c1ccc(Cl)cc1`, the EC50 is > 55 µM.
Turning to `CN1CCC/C1=C\N=N\c1cccc([N+](=O)[O-])c1`, the EC50 is > 100 µM.
Turning to `FC(F)(F)c1cccc(N2CCN(/C=C/N=N/c3ccccc3)CC2)c1`, the EC50 is 9 µM.
In the case of `CN1CCC/C1=C\N=N\c1ccccc1`, the concentration giving a half-maximal response (EC50) was > 100 µM.
On the same count and under the same terms, to `C(=C\N1CCCC1)/N=N/c1ccccc1` belongs > 82 µM; to `CN1/C(=C\N=N\c2ccc(Cl)cc2)C(C)(C)c2ccccc21`, > 21 µM.

The subject of a further series is Respiratory syncytial virus. The series can be described thus: Antiviral activity against RSV infected in Vero76 cells assessed as reduction in virus plaque formation after 4 days by MTT assay. As to conditions: human respiratory syncytial virus, Vero 76, 96 h. The class given is functional, organism-based.
Take `COc1ccc(N2CCN(/C=C/N=N/c3ccccc3)CC2)cc1`: the 50% effective concentration (EC50) came out at 6 µM.
The same measure, in the same setting: as for `CN1CCC/C1=C\N=N\c1ccc(Cl)cc1`, the figure is 20 µM; as for `CN1CCC/C1=C\N=N\c1cccc([N+](=O)[O-])c1`, > 100 µM.
As to `FC(F)(F)c1cccc(N2CCN(/C=C/N=N/c3ccccc3)CC2)c1`, the EC50 came to 4 µM.
Same read-out and setting: as for `CN1CCC/C1=C\N=N\c1ccccc1`, the figure is 20 µM.
For `C(=C\N1CCCC1)/N=N/c1ccccc1`, the EC50 came to 30 µM.
`CN1/C(=C\N=N\c2ccc(Cl)cc2)C(C)(C)c2ccccc21`: the EC50 is > 100 µM.

The test system of the next series is Poliovirus 1. The series can be described thus: Antiviral activity against Sb1 virus infected in Vero76 cells assessed as reduction in virus plaque formation after 4 days by MTT assay. As to conditions: Enterovirus C, Sabin, Vero 76, 96 h. The series is classed as functional, organism-based.
Consider `COc1ccc(N2CCN(/C=C/N=N/c3ccccc3)CC2)cc1`, for which the EC50 is > 38 µM.
In the case of `CN1CCC/C1=C\N=N\c1ccc(Cl)cc1`, the EC50 is > 92 µM.
Still for that read-out and setting: to `CN1CCC/C1=C\N=N\c1cccc([N+](=O)[O-])c1` belongs > 100 µM.
Same read-out and setting: to `FC(F)(F)c1cccc(N2CCN(/C=C/N=N/c3ccccc3)CC2)c1` belongs > 11 µM; to `CN1CCC/C1=C\N=N\c1ccccc1`, > 82 µM.
Still for that read-out and setting: as for `C(=C\N1CCCC1)/N=N/c1ccccc1`, the figure is > 70 µM; as for `CN1/C(=C\N=N\c2ccc(Cl)cc2)C(C)(C)c2ccccc21`, > 100 µM.

The next series relates to Vaccinia virus. As to the kind of experiment: Antiviral activity against VV infected in Vero76 cells assessed as reduction in virus plaque formation after 4 days by MTT assay. As to conditions: Orthopoxvirus vaccinia; Vero 76. The class given is functional, organism-based.
With `COc1ccc(N2CCN(/C=C/N=N/c3ccccc3)CC2)cc1`, the result was inactive.
Same read-out and setting: to `CN1CCC/C1=C\N=N\c1ccc(Cl)cc1` belongs “inactive”.
Take `CN1CCC/C1=C\N=N\c1cccc([N+](=O)[O-])c1`: the result was inactive.
Regarding `FC(F)(F)c1cccc(N2CCN(/C=C/N=N/c3ccccc3)CC2)c1`, the outcome was inactive.
Consider `CN1CCC/C1=C\N=N\c1ccccc1`, for which the outcome was inactive.
For the molecule `C(=C\N1CCCC1)/N=N/c1ccccc1`, the outcome was inactive.
`CN1/C(=C\N=N\c2ccc(Cl)cc2)C(C)(C)c2ccccc21`: the result was inactive.
